Converted amounts (≈) assume the structure as drawn. The source made the active and inactive calls. The rule behind the calls is not given here.

For one data set, the system named is MDCK. Briefly: Cytotoxicity against MDCK cells assessed as effect on cell viability at 50 uM measured after 36 hrs by CellTiter-Glo assay. The class given is cell-based, Canis lupus familiaris. The settings on record: dog. In a few lines: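 MDCK cells (1 × 10⁴ per well) left to adhere 24 h at 37 °C, 5% CO₂. Medium then replaced with fresh medium containing compound at 50 μM, in triplicate. Controls received medium with 1% DMSO. Plates incubated 36 h at 37 °C, 5% CO₂, then viability read by CellTiter-Glo luminescence.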
In general terms: Cellular ATP, detected with luciferase, serves as a proxy for viable cell number.

For the next data set, the system named is Influenza A virus. In words: Antiviral activity against Influenza A virus (A/WSN/33(H1N1)) infected in MDCK cells assessed as reduction in virus-induced cytopathic effect at 50 uM after 40 hrs by CellTiter-Glo assay. In kind it is functional, organism-based. Conditions: A/WSN/1933(H1N1). In a few lines: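 MDCK cells seeded, grown overnight, then infected with A/WSN/33 (H1N1) at MOI 0.1 in DMEM with 1% FBS, 2 μg/mL TPCK-treated trypsin and test compound (final DMSO 1%). Compounds screened at a single 50 μM concentration. Incubation 40 h, then viability read by CellTiter-Glo luminescence. Oseltamivir positive control, DMSO negative control. Virus stock titres determined in MDCK cells by Reed and Muench.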
Background: Cytopathic effects are the visible damage that an infection or toxin causes in cultured cells.

A further data set deals with Human gammaherpesvirus 4. In words: Antiviral activity against EBV infected in human Raji cells assessed as reduction in viral genome copy numbers by qRT-PCR analysis. The class given is functional, organism-based. Conditions: human gammaherpesvirus 4, Raji. On the technique in general: Quantitative PCR measures a nucleic acid by following its amplification.
Data set [1] has as its system Human alphaherpesvirus 1. In words: Antiviral activity against […] Herpes simplex virus 1 KOS infected in African green monkey Vero cells assessed as reduction in viral titer after 72 hrs by crystal violet staining based assay. In kind it is functional, organism-based. Conditions: Human alphaherpesvirus 1, strain KOS.
Data set [2] concerns Human alphaherpesvirus 1. Briefly: Antiviral activity against […] Herpes simplex virus 1 B2006 infected in African green monkey Vero cells assessed as reduction in viral titer after 72 hrs by crystal violet staining based assay. Conditions: Human alphaherpesvirus 1, B2006, Vero. The class given is functional, organism-based.
A short description of data set [3]: Lipophilicity, log P of the compound. In kind it is physicochemical. Conditions: octanol/water. In a few lines:
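Calculated value (AlogP, Ghose and Crippen octanol–water partition coefficient at 25 °C), computed in silico rather than measured.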

Data set [4] can be described thus: Solubility of the compound in water. In kind it is physicochemical. The settings on record: buffer.

With `CC(=O)OC[C@H]1O[C@@H]2O[C@H]3[C@H](OC(C)=O)[C@@H](OC(C)=O)[C@@H](O[C@H]4[C@H](OC(C)=O)[C@@H](OC(C)=O)[C@@H](O[C@H]5[C@H](OC(C)=O)[C@@H](OC(C)=O)[C@@H](O[C@H]6[C@H](OC(C)=O)[C@@H](OC(C)=O)[C@@H](O[C@H]7[C@H](OC(C)=O)[C@@H](OC(C)=O)[C@@H](O[C@H]8[C@H](OC(C)=O)[C@@H](OC(C)=O)[C@@H](O[C@H]1[C@H](OC(C)=O)[C@H]2OC(C)=O)O[C@@H]8COC(C)=O)O[C@@H]7COC(C)=O)O[C@@H]6COC(C)=O)O[C@@H]5Cn1cc(COCCOCCOCCOCCOCCOCCNC(=O)[C@@]2(C)CC[C@]5(C)CC[C@]6(C)C(=CC(=O)[C@@H]7[C@@]8(C)CC[C@H](O)C(C)(C)[C@@H]8CC[C@]76C)[C@@H]5C2)nn1)O[C@@H]4COC(C)=O)O[C@@H]3COC(C)=O`, in the data set with MDCK, the Activity result was “Non-Toxic”. Also, the result in the data set on Influenza A virus was Active.
As a reminder, the EC50 is the concentration giving half of the maximal effect. Consider `CC1(C)[C@@H](O[C@H]2O[C@H](C(=O)O)[C@@H](O)[C@H](O)[C@H]2O[C@@H]2O[C@H](C(=O)O)[C@@H](O)[C@H](O)[C@H]2O)CC[C@]2(C)[C@H]3C(=O)C=C4[C@@H]5C[C@@](C)(C(=O)O)CC[C@]5(C)CC[C@@]4(C)[C@]3(C)CC[C@@H]12` [GLYCYRRHIZIN], for which the half-maximal effective concentration (EC50) with Human gammaherpesvirus 4 worked out at 30 µM.
On to `CC1(C)[C@@H](O)CC[C@]2(C)[C@H]3C(=O)C=C4[C@@H]5C[C@@](C)(C(=O)NCCOCCOCCOCCOCCOCCOCc6cn(C[C@H]7O[C@@H]8O[C@H]9[C@H](O)[C@@H](O)[C@@H](O[C@H]%10[C@H](O)[C@@H](O)[C@@H](O[C@H]%11[C@H](O)[C@@H](O)[C@@H](O[C@H]%12[C@H](O)[C@@H](O)[C@@H](O[C@H]%13[C@H](O)[C@@H](O)[C@@H](O[C@H]%14[C@H](O)[C@@H](O)[C@@H](O[C@H]7[C@H](O)[C@H]8O)O[C@@H]%14CO)O[C@@H]%13CO)O[C@@H]%12CO)O[C@@H]%11CO)O[C@@H]%10CO)O[C@@H]9CO)nn6)CC[C@]5(C)CC[C@@]4(C)[C@]3(C)CC[C@@H]12`, for which, in the data set on MDCK, the Activity result is on record as “Non-Toxic”. In the data set on Influenza A virus, the result was Active.
For the molecule `CC(=O)OC[C@H]1O[C@@H]2O[C@H]3[C@H](OC(C)=O)[C@@H](OC(C)=O)[C@@H](O[C@H]4[C@H](OC(C)=O)[C@@H](OC(C)=O)[C@@H](O[C@H]5[C@H](OC(C)=O)[C@@H](OC(C)=O)[C@@H](O[C@H]6[C@H](OC(C)=O)[C@@H](OC(C)=O)[C@@H](O[C@H]7[C@H](OC(C)=O)[C@@H](OC(C)=O)[C@@H](O[C@H]8[C@H](OC(C)=O)[C@@H](OC(C)=O)[C@@H](O[C@H]1[C@H](OC(C)=O)[C@H]2OC(C)=O)O[C@@H]8COC(C)=O)O[C@@H]7COC(C)=O)O[C@@H]6COC(C)=O)O[C@@H]5Cn1cc(COCCOCCNC(=O)[C@@]2(C)CC[C@]5(C)CC[C@]6(C)C(=CC(=O)[C@@H]7[C@@]8(C)CC[C@H](O)C(C)(C)[C@@H]8CC[C@]76C)[C@@H]5C2)nn1)O[C@@H]4COC(C)=O)O[C@@H]3COC(C)=O`, the Activity entry in the data set on MDCK is “Non-Toxic”. For the same molecule, the result in the data set on Influenza A virus was Active.
As for `CC(=O)OC[C@H]1O[C@@H]2O[C@H]3[C@H](O)[C@@H](O)[C@@H](O[C@H]4[C@H](O)[C@@H](O)[C@@H](O[C@H]5[C@H](O)[C@@H](O)[C@@H](O[C@H]6[C@H](O)[C@@H](O)[C@@H](O[C@H]7[C@H](O)[C@@H](O)[C@@H](O[C@H]8[C@H](O)[C@@H](O)[C@@H](O[C@H]1[C@H](O)[C@H]2O)O[C@@H]8CO)O[C@@H]7CO)O[C@@H]6CO)O[C@@H]5CO)O[C@@H]4Cn1cc(COCCOCCNC(=O)[C@@]2(C)CC[C@]4(C)CC[C@]5(C)C(=CC(=O)[C@@H]6[C@@]7(C)CC[C@H](O)C(C)(C)[C@@H]7CC[C@]65C)[C@@H]4C2)nn1)O[C@@H]3COC(C)=O`, the Activity entry with MDCK was “Non-Toxic”. Moreover, the result in the data set with Influenza A virus was Active.
For the molecule `CC(=O)OC[C@H]1O[C@@H]2O[C@H]3[C@H](OC(C)=O)[C@@H](OC(C)=O)[C@@H](O[C@H]4[C@H](OC(C)=O)[C@@H](OC(C)=O)[C@@H](O[C@H]5[C@H](OC(C)=O)[C@@H](OC(C)=O)[C@@H](O[C@H]6[C@H](OC(C)=O)[C@@H](OC(C)=O)[C@@H](O[C@H]7[C@H](OC(C)=O)[C@@H](OC(C)=O)[C@@H](O[C@H]8[C@H](OC(C)=O)[C@@H](OC(C)=O)[C@@H](O[C@H]1[C@H](OC(C)=O)[C@H]2OC(C)=O)O[C@@H]8COC(C)=O)O[C@@H]7COC(C)=O)O[C@@H]6COC(C)=O)O[C@@H]5Cn1cc(COCCOCCOCCOCCNC(=O)[C@@]2(C)CC[C@]5(C)CC[C@]6(C)C(=CC(=O)[C@@H]7[C@@]8(C)CC[C@H](O)C(C)(C)[C@@H]8CC[C@]76C)[C@@H]5C2)nn1)O[C@@H]4COC(C)=O)O[C@@H]3COC(C)=O`, in the data set with MDCK, the Activity result is listed as “Non-Toxic”. For the same molecule, the outcome with Influenza A virus was Active.
Take `CC(O)CNC(=O)[C@@]1(C)CC[C@]2(C)CC[C@]3(C)C(=CC(=O)[C@@H]4[C@@]5(C)CC[C@H](O)C(C)(C)[C@@H]5CC[C@]43C)[C@@H]2C1` (stereo not given in full): the EC50 in the data set on Human alphaherpesvirus 1 [1] and in the data set with Human alphaherpesvirus 1 [2] was 4.95 µM each time.
Regarding `CC(=O)OC[C@H]1O[C@@H]2O[C@H]3[C@H](OC(C)=O)[C@@H](OC(C)=O)[C@@H](O[C@H]4[C@H](OC(C)=O)[C@@H](OC(C)=O)[C@@H](O[C@H]5[C@H](OC(C)=O)[C@@H](OC(C)=O)[C@@H](O[C@H]6[C@H](OC(C)=O)[C@@H](OC(C)=O)[C@@H](O[C@H]7[C@H](OC(C)=O)[C@@H](OC(C)=O)[C@@H](O[C@H]8[C@H](OC(C)=O)[C@@H](OC(C)=O)[C@@H](O[C@H]1[C@H](OC(C)=O)[C@H]2OC(C)=O)O[C@@H]8COC(C)=O)O[C@@H]7COC(C)=O)O[C@@H]6COC(C)=O)O[C@@H]5Cn1cc(CNC(=O)[C@@]2(C)CC[C@]5(C)CC[C@]6(C)C(=CC(=O)[C@@H]7[C@@]8(C)CC[C@H](O)C(C)(C)[C@@H]8CC[C@]76C)[C@@H]5C2)nn1)O[C@@H]4COC(C)=O)O[C@@H]3COC(C)=O`, the Activity entry with MDCK is “Non-Toxic”. The result in the data set on Influenza A virus was Active.
As for `CC1(C)[C@@H](O)CC[C@]2(C)[C@H]3C(=O)C=C4[C@@H]5C[C@@](C)(C(=O)NCCOCc6cn(C[C@H]7O[C@@H]8O[C@H]9[C@H](O)[C@@H](O)[C@@H](O[C@H]%10[C@H](O)[C@@H](O)[C@@H](O[C@H]%11[C@H](O)[C@@H](O)[C@@H](O[C@H]%12[C@H](O)[C@@H](O)[C@@H](O[C@H]%13[C@H](O)[C@@H](O)[C@@H](O[C@H]%14[C@H](O)[C@@H](O)[C@@H](O[C@H]7[C@H](O)[C@H]8O)O[C@@H]%14CO)O[C@@H]%13CO)O[C@@H]%12CO)O[C@@H]%11CO)O[C@@H]%10CO)O[C@@H]9CO)nn6)CC[C@]5(C)CC[C@@]4(C)[C@]3(C)CC[C@@H]12`, in the data set with MDCK, the Activity entry was “Non-Toxic”. In the data set with Influenza A virus, the outcome was Active.
As a reminder, the logP is the decadic logarithm of the partition coefficient of the neutral form, usually between octanol and water. In general, solubility refers to the concentration that dissolves in the medium under given conditions. With `CC1(C)[C@@H](O)CC[C@]2(C)[C@H]3C(=O)C=C4[C@@H]5C[C@@](C)(C(=O)O)CC[C@]5(C)CC[C@@]4(C)[C@]3(C)CC[C@@H]12` [ENOXOLONE], the half-maximal effective concentration (EC50) in the data set on Human gammaherpesvirus 4 was found to be 4 µM. In data set [3], this molecule yielded a log partition coefficient (logP) of 6.75. For the same molecule, in data set [4], the solubility is 10.6 µg/mL (≈ 22.5 µM).

The record behind these values is ChEMBL document CHEMBL4400530, “Synthesis and structure-activity relationship studies of water-soluble β-cyclodextrin-glycyrrhetinic acid conjugates as potential anti-influenza virus agents” (Eur J Med Chem, 2019).
